Sampled rows, rich in hits. Any-hit rate of the full collection: about 3.6%.
Yeast growth inh: yeast BB579 growth reduction in restrictive medium; S. cerevisiae BB579 growth, OD615, 48 h; inhibition, % at 10 µM; 0.51% of 140,000 active;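 active = inhibition above a set limit, 3 SD over the mean compound inhibition, cut at about 44% in these data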
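System: DeaD yeast strain BB579; buffer or medium: CSMM-D dextrose restrictive medium; technique: OD at 615 nm; schedule: 4 h cell preincubation, 48 h compound exposure, 30 °C humidified; doses: single 10 µM dose; controls: amphotericin B 10 µg/mL, positive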
RAM inhibit: inhibitors of the yeast RAM network; 1.8% of 190,000 active; S. cerevisiae dse1pr::URA3 reporter, 5-FOA growth OD615, 2 d; analog-sensitive cbk1-as2 kinase mutant strain; inhibition, % at 50 µM;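 active = inhibition above a set limit, 3 SD over mean compound inhibition, cut at about 8.4% in these data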;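 note: inhibition rescues growth on 5-FOA so higher OD means more RAM inhibition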
Measles CPE: protection of cells from measles virus; Measles virus-infected cells, CPE protection, absorbance; protection (pct of control), % at 4 µM; 1.5% of 140,000 active; AID 841; in the data active = protection mostly above about 24%, no sharp cut-off; inactive = mostly below about 26%
Yeast lifespan up: yeast lifespan extension. AID 775. inhibition of the nicotinamide effect, % at 10 µM. 0.68% of 130,000 active. S. cerevisiae growth with nicotinamide, OD615; deaD strain in restrictive glucose medium;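 active = inhibition above a set limit, placed 3 SD over the median of all compounds, cut at about 26% in these data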
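Buffer or medium: CSMM-D glucose medium, restrictive; test system: modified budding yeast, DeaD strain; compound: single dose 10 µM compound, 0.25% DMSO; schedule: culture preincubation 4 h, compound exposure 48 h, both 30 °C; detection: optical density (absorbance) at 615 nm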
Phagocytosis inh: blocks phagocytosis by macrophages; J774A.1 macrophage IgG-bead phagocytosis, imaging; inhibition, % at 5 µM; 0.07% of 110,000 active; AID 1029;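 active = inhibition above the mean of the plate negative controls plus 5 SD, cut at about 13% in these data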;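 note: phagocytic index as fraction of beads internalized from green versus red external bead signal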
Numbers stand for hits; – = inactive; · = no result given; + = active, no number.

SMILES | Yeast growth inh | RAM inhibit | Measles CPE | Yeast lifespan up | Phagocytosis inh
CCOC(=O)Cc1sc(N)nc1C | – | – | – | – | –
CCCCOc1ccc(C(=O)O)cc1 | – | – | – | – | –
S=C(Nc1ccc(Oc2ccccc2)cc1)NC1CCCCCC1 | 56 | 11 | – | – | –
Cc1nn(C)c(C)c1/C=N/NC(=O)CCn1nc(C)c([N+](=O)[O-])c1C | – | – | – | – | –
Cc1cc(NC(=O)c2c(Cl)cnn2C)no1 | – | – | – | – | ·
CC(=O)C1=C(C)NC(SCC(=O)c2ccc(Cl)cc2)=C(C#N)C1CC(C)C (stereo not given) | – | 9.1 | – | – | ·
Cc1cccc(NC(=S)NCCN2CCOCC2)c1C | – | – | 39 | – | –
CS(=O)(=O)N(C(=O)NC(=O)NC12CC3CC(CC(C3)C1)C2)C1CCCCC1 | · | – | · | · | ·
Cc1sc2nc(C3CCCCC3)nc(SCC(=O)N3CC(=O)Nc4ccccc43)c2c1C | – | 8.5 | – | – | ·
NC1=NC(=O)C(CC(=O)Nc2ccc3c(c2)OCO3)S1 (stereo not given) | · | – | · | · | ·
O=[N+]([O-])c1cc(C(F)(F)F)cc([N+](=O)[O-])c1NCCCNc1ccc([N+](=O)[O-])c2cccnc12 | – | 9.0 | – | – | –
O=C(COc1ccccc1-c1ccccc1)N/N=C/c1ccccn1 | · | 11 | · | · | ·
O=C(NCCCO)c1nnc(Cc2c(F)cccc2Cl)o1 | – | – | – | – | –
CCc1cc2c3c(c1)C(C)CC(C)(C)N3C(=O)C2=O (stereo not given) | – | – | – | 28 | –
COc1ccc(C(CNC(=O)c2ccccc2C)N2CCCC2)cc1 (stereo not given) | – | – | – | – | –
CC(C)(C)C1=CC(=Nc2ccccc2N)C=C(C(C)(C)C)C1=O | – | – | – | – | ·
Cn1cccc1/C=C1/SC(=O)N(CC(=O)N2CCCC2)C1=O | · | – | · | · | ·
CCOC(=O)c1c(CC(C)C)csc1/N=C/C1C(=O)CCCC1=O | · | – | · | · | ·
COc1ccc(/C=C2/C(=O)ON=C2c2ccccc2)cc1OC | 61 | – | – | 27 | ·
C=C(C)COc1ccc(-c2n[nH]c(C)c2-c2ccc(Br)cc2)c(O)c1 | – | 10 | – | – | ·
O=C(Nc1cc(Sc2nc3ccccc3s2)cc([N+](=O)[O-])c1)c1ccccc1 | – | – | – | – | –
O=C1ON=C(c2ccccc2)/C1=C/c1ccco1 | · | – | · | · | ·
O=[N+]([O-])c1cc(-c2nnc(Nc3ccccc3)c3ccccc23)ccc1N1CCOCC1 | – | – | – | – | ·
CCN1CCN(C(=O)C2(NC(=O)Nc3ccccc3Cl)CCCCC2)CC1 | – | – | 48.9 | · | ·
O=C1COc2ccc(C(=O)COC(=O)CNC(=O)c3ccco3)cc2N1 | · | – | · | · | ·
SMILES | Yeast growth inh | RAM inhibit | Measles CPE | Yeast lifespan up | Phagocytosis inh
Cc1onc(C(=O)NN)c1C(=O)Nc1ncc(C(F)(F)F)cc1Cl | · | – | · | · | ·
O=C1NN(c2ccc(F)cc2)C(=O)/C1=C\C=C\c1ccco1 | – | – | – | 32 | –
CCCCCCCCCCCCCCCC[n+]1cccc2ccccc21 | 100 | – | – | – | –
CCOc1ccc(NCc2nc3ccccc3n2CCOc2ccccc2)cc1 | 48.3 | – | – | 41.8 | ·
CN(C)c1ccc(/C=N/NC(=O)c2ccccc2)cc1 | · | – | · | · | ·
COc1ccccc1OCCCCN1CCN(C(c2ccccc2)c2ccccc2)CC1 | – | – | – | – | ·
FC(F)(F)c1cccc(Sc2nc(-c3ccccc3)nnc2C(F)(F)F)c1 | – | 8.6 | – | – | –
CC1=NN(C(=O)c2ccc(Cn3ccc([N+](=O)[O-])n3)cc2)C(O)(C(F)(F)F)C1 (stereo not given) | – | – | – | – | –
O=C(/C=C\c1cccs1)c1c(O)ccc2ccc(=O)oc12 | – | – | – | 27 | –
CCCCn1c(SCC(=O)Nc2nnc(CC)s2)nc2ccccc2c1=O | – | – | 32 | – | –
COc1ccc(-c2noc(CSc3nnc(CCc4ccccc4)n3-c3ccccc3)n2)cc1OC | – | – | – | – | –
Cn1cccc1C(=O)NC(=O)CSc1cccc[n+]1[O-] | 95.1 | – | – | – | –
CCn1c(=O)c(C(=O)NCc2ccc(OC)c(OC)c2)c(O)c2ccccc21 | – | – | – | – | –
COC(=O)[C@@]1(Cc2ccc(F)cc2)[C@H]2c3cc(C(=O)N(C)C)n(CCc4ccc(OC)c(Br)c4)c3C[C@H]2CN1C(=O)c1ccccc1 | – | 8.7 | – | – | ·
O=C(N/N=C/c1cccc([N+](=O)[O-])c1)c1ccc(COc2ccccc2-c2ccccc2)cc1 | – | – | – | – | –
CC(C)C(C(=O)O)N1C(=O)/C(=C/c2cccn2C)SC1=S (stereo not given) | – | – | – | 41.5 | –
COc1ccc(OCCNC2CCCC2)cc1 | 71 | – | – | – | –
CC(C)c1ccc(NC(=O)c2cccc(Br)c2)cc1 | · | – | · | · | ·
CN(C)c1ccc(/C=N/NC(=O)c2cccc(C(=O)N/N=C/c3ccc(N(C)C)cc3)n2)cc1 | · | 9.9 | · | · | ·
O=C1c2ccccc2NC(c2cnc3ccccc3n2)N1O (stereo not given) | – | – | – | 57 | –
NC(=O)NCc1ccc(Cl)cc1 | – | – | – | 59 | ·
COC(=O)C1=C(N)OC2=C(C(=O)CC(C)(C)C2)C1c1cccs1 (stereo not given) | – | – | – | 35 | ·
O=C(O)c1ccc(Nc2ncc([N+](=O)[O-])cc2[N+](=O)[O-])cc1 | · | – | · | · | ·
Cn1c(SCC(=O)N/N=C/c2ccc([N+](=O)[O-])s2)nnc1-c1ccc(Cl)cc1 | 99 | – | – | – | ·
CCc1n[nH]c(=S)n1/N=C/c1ccc(N(C)c2ccccc2)cc1 | · | – | · | · | ·
SMILES | Yeast growth inh | RAM inhibit | Measles CPE | Yeast lifespan up | Phagocytosis inh
O=C(c1ccc(S(=O)(=O)N2CCCC2)cc1)N1CCCc2ccccc21 | – | – | 36 | – | –
O=C(O)CSc1cccc[n+]1[O-] | 89.8 | – | – | – | –
COC(=O)c1ccc(CSc2nc3c(cnn3-c3ccc(C)c(C)c3)c(=O)[nH]2)o1 | – | – | 30 | · | ·
S=C(Nc1ccc(Cl)cc1)c1nc2ccccc2[nH]1 | – | – | – | – | –
CCn1nc(CC(=O)Nc2nnc(CC(=O)N3CCCC3)s2)c2ccccc2c1=O | – | – | – | – | –
O=C(COC(=O)C1(c2cccc(F)c2)CCCC1)NCc1ccc2c(c1)OCO2 | – | – | – | – | ·
CC(=O)Nc1ccc(-c2nnc(SCc3ccccc3C#N)n2C)cc1 | – | – | 24 | – | –
COc1cccc(OCCNc2cc(N3CCCCC3)ccc2[N+](=O)[O-])c1 | – | 10 | – | – | –
Cc1nc([N+](=O)[O-])c(Br)n1CC(=O)c1ccc2ccccc2c1 | – | – | – | – | +
